Data reported in ChEMBL document CHEMBL1134318, “Design, synthesis, and biological characterization of bivalent 1-methyl-1,2,5,6-tetrahydropyridyl-1,2,5-thiadiazole derivatives as selective muscarinic agonists” (J Med Chem, 2001).
Converted amounts (≈) assume the structure as drawn.

What was measured:
[1] = biological target: T1, Muscarinic acetylcholine receptor M1 (Homo sapiens, UniProt P11229); assay: Agonistic activity against M1 muscarinic receptor expressed in A9 L cells.; type: functional, cell-based, A9L
T1 sequence (P11229 whole entry): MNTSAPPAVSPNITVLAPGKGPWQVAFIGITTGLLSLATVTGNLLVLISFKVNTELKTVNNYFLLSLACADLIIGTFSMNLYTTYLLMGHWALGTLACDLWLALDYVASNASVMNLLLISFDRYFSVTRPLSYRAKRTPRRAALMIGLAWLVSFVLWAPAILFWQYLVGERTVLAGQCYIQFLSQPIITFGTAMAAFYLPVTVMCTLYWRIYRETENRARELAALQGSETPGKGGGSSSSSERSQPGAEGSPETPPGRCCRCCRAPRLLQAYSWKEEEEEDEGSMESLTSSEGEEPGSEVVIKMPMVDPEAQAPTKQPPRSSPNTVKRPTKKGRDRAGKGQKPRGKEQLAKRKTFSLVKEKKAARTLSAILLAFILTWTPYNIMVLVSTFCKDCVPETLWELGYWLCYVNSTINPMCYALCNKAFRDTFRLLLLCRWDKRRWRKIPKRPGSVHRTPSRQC

[2] = biological target: T1, Muscarinic acetylcholine receptor M1; assay: (§1) Binding affinity towards M1 muscarinic receptor expressed in A9 L cells by displacing [3H](R)-QNB radioligand.
[3] = biological target: T2, Muscarinic acetylcholine receptor M4 (Homo sapiens, UniProt P08173); assay: Agonist activity against M4 muscarinic receptor expressed in RBL-2H3 Mast cells.; type: functional, cell-based
T2 sequence (P08173 whole entry): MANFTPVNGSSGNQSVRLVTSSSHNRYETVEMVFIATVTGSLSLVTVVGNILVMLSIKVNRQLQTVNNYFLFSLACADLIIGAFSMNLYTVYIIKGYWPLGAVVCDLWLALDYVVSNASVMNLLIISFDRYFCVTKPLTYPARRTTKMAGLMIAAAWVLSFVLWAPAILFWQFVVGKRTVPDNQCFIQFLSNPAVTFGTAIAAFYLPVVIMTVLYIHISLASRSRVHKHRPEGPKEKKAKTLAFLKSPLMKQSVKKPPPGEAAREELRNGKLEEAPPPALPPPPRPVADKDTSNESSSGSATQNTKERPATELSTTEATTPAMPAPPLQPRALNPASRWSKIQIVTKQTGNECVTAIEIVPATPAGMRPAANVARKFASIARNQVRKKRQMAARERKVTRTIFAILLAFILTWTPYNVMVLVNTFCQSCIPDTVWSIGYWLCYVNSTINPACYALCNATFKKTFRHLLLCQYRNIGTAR
In short: (§2)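 RBL-2H3 mast cell subclone stably transfected with human M4 receptor (>1 × 10^5 receptors/cell). Agonist action read as degranulation, i.e. hexosaminidase released into the supernatant, following earlier M1 methods. Dose-response data fit to a one-site stimulation model for Smax and EC50.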

[4] = Maximum release of beta-hexosaminidase was determined as a measure of degranulation; type: functional; set-up: reference not given here; in short: as §2
[5] = biological target: T3, Muscarinic acetylcholine receptor M1 (Homo sapiens) (UniProt P11229); conditions: at 100 µM
T3 sequence (whole entry): T1 sequence (P11229 whole entry)

[6] = biological target: T4, Muscarinic acetylcholine receptor M5 (Homo sapiens) (UniProt P08912); assay: Maximal level of stimulation as a percentage above basal levels.; type: functional
T4 sequence (whole entry): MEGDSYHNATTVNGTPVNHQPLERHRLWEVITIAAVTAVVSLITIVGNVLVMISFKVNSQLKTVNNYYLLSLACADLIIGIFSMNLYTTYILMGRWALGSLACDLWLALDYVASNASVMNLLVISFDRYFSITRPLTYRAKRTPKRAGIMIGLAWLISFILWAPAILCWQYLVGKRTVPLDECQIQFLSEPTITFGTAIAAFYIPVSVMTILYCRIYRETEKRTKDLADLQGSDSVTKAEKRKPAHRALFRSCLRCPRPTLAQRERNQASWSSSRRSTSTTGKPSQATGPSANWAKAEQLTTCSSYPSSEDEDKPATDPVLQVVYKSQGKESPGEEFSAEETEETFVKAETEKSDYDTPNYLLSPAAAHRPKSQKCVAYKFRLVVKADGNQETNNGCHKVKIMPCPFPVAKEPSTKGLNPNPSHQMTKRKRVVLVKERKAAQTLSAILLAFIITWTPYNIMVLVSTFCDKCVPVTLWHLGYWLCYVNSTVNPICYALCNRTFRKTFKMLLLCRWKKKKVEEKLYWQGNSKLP

[7] = biological target: T1, Muscarinic acetylcholine receptor M1; assay: as §1; type: cell-based, L929
In short: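 Competition binding on A9 L cell membrane homogenates (human M1) with 0.1 nM [3H]-(R)-QNB and 14 test-ligand concentrations, 0.01 nM to 3 mM. Buffer 25 mM sodium phosphate pH 7.4 with 5 mM MgCl2, 2 h at room temperature.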

[8] = biological target: T3, Muscarinic acetylcholine receptor M1 (Homo sapiens); assay: Agonist activity at M1 receptor coupled to phosphoinositide metabolism at 100 uM expressed as percent stimulation above basal levels relative to carbachol response; type: functional
In short: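 Stably transfected A9 L cells (and/or NIH 3T3) expressing human M1 receptor; agonist-stimulated accumulation of [3H]-inositol phosphates measured at 100 µM test ligand. […] Mean (SEM) of two to five assays per compound.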

[9] = Solubility in Kreb-Heinsleit buffer.; type: physicochemical
[10] = Solubility in deionized water.; type: physicochemical; conditions: read-out: S
[11] = biological target: T2, Muscarinic acetylcholine receptor M4; assay: Agonist activity against human M4 muscarinic receptor expressed in RBL-2H3 Mast cells; type: functional, cell-based; in short: as §2
[12] = biological target: T1, Muscarinic acetylcholine receptor M1; assay: Agonistic activity against M1 muscarinic receptor expressed in NIH 3T3 cells; type: functional, cell-based, NIH3T3

Row | EC50 [1] [nM] | Ki [2] [nM] | EC50 [3] [nM] | Max release [4] [%] | PI metabolism [5] [%] | SMILES | also measured
1 |  |  | > 100000 | 4 | -3 | CN1CCC=C(c2nsnc2OCCCCCCCOc2nsnc2C2=CCCN(C)C2)C1 | 
2 |  |  |  |  | < 10 | CN1CCC=C(c2nsnc2OCCOCCOCCOc2nsnc2C2=CCCN(C)C2)C1 | 
3 |  |  |  | 39 |  | CN1CCC=C(c2nsnc2OCCOc2nsnc2C2=CCCN(C)C2)C1 | Stimulation [8]: 50%; EC50 [11]: 3.9 µM
4 |  |  | > 100000 | 3 | 18 | CN1CCC=C(c2nsnc2OCCCCCCOc2nsnc2C2=CCCN(C)C2)C1 | 
5 |  |  |  |  | -1 | CN1CCC=C(c2nsnc2OCCCCCOc2nsnc2C2=CCCN(C)C2)C1 | 
6 |  |  |  |  | 21 | CN1CCC=C(c2nsnc2OCCCOc2nsnc2C2=CCCN(C)C2)C1 | 
7 |  |  |  |  | 21 | CN1CCC=C(c2nsnc2OCCCCOc2nsnc2C2=CCCN(C)C2)C1 | 
8 |  | 1.9 |  |  | < 10 | CN1CCC=C(c2nsnc2OCCOCCOCCOCCOCCOCCOc2nsnc2C2=CCCN(C)C2)C1 | 
9 |  | 1.5 |  |  | < 10 | CN1CCC=C(c2nsnc2OCCOCCOCCOCCOCCOc2nsnc2C2=CCCN(C)C2)C1 | 

More lines, now with the values behind:

Row | SMILES | EC50 [1] [nM] | Ki [2] [nM] | EC50 [3] [nM] | Max release [4] [%] | PI metabolism [5] [%] | also measured
10 | CN1CCC=C(c2nsnc2SCCCCCCCCSc2nsnc2C2=CCCN(C)C2)C1 | 920 | 5 |  |  |  | 
11 | CN1CCC=C(c2nsnc2SCCCCSc2nsnc2C2=CCCN(C)C2)C1 | 570 | 0.93 |  |  |  | 
12 | CN1CCC=C(c2nsnc2SCCCSc2nsnc2C2=CCCN(C)C2)C1 | 350 | 1.2 |  |  |  | 
13 | CN1CCC=C(c2nsnc2OCCCCCCCCCOc2nsnc2C2=CCCN(C)C2)C1 |  | 0.84 | 20000 | 61 | 27 | 
14 | CN1CCC=C(c2nsnc2SCCSc2nsnc2C2=CCCN(C)C2)C1 | 440 | 20 |  |  |  | 
15 | C[N+](C)(C)CCOC(N)=O |  |  |  | 87 |  | Smax [6]: 110%
16 | CN1CCC=C(c2nsnc2OCCOCCOc2nsnc2C2=CCCN(C)C2)C1 |  |  |  |  |  | Ki [7]: 4.9 nM; Stimulation [8]: < 10%
17 | CN1CCC=C(c2nsnc2OCCCCCCCCCCOc2nsnc2C2=CCCN(C)C2)C1 |  |  | 1100 | 24 | 76 | solubility [9]: 4 µg/mL (≈ 0.00751 mM); solubility [10]: 25 mg/mL (≈ 46.9 mM)
18 | CN1CCC=C(c2nsnc2OCCCCCCCCOc2nsnc2C2=CCCN(C)C2)C1 |  |  | > 100000 | 1 | 8.2 | 
19 | CN1CCC=C(c2nsnc2SCCCCCCCCCCSc2nsnc2C2=CCCN(C)C2)C1 | 2100 | 0.32 | 0.6 | 61 |  | 
20 | CN1CCC=C(c2nsnc2SCCCCCCSc2nsnc2C2=CCCN(C)C2)C1 | 590 | 0.87 |  |  |  | 
21 | CN1CCC=C(c2nsnc2SCCCCCCCCCCCCSc2nsnc2C2=CCCN(C)C2)C1 | 13000 | 0.69 | 1 | 54 |  | 
22 | CCCCCCOc1nsnc1C1=CCCN(C)C1 |  |  |  |  | 47 | 
23 | CN1CCC=C(c2nsnc2SCCCCCSc2nsnc2C2=CCCN(C)C2)C1 | 79 | 14 |  |  |  | 
24 | CN1CCC=C(c2nsnc2OCCOCCOCCOCCOc2nsnc2C2=CCCN(C)C2)C1 |  |  | 5.2 | 43 | 56 | solubility [9]: 20 µg/mL (≈ 0.0362 mM); solubility [10]: > 1000 mg/mL; EC50 [12]: 290 nM; Smax [6]: -3.7%
25 | CN1CCC=C(c2nsnc2SCCCCCCCCCSc2nsnc2C2=CCCN(C)C2)C1 | 120 | 17 |  |  |  | 
26 | CN1CCC=C(c2nsnc2OCCCCCCCCCCCCOc2nsnc2C2=CCCN(C)C2)C1 |  | 1.6 | 1.4 | 57 | 84 | solubility [9]: 1.7 µg/mL (≈ 0.00303 mM); solubility [10]: 20 mg/mL (≈ 35.7 mM)
27 | CN1CCC=C(c2nsnc2SCCCCCCCSc2nsnc2C2=CCCN(C)C2)C1 | 180 | 7.6 |  |  |  | 
28 | CC(=O)OCC[N+](C)(C)C |  |  |  |  |  | Smax [6]: 99%
29 | CN1CCC=C(c2nsnc2SCCCCCCCCCCCSc2nsnc2C2=CCCN(C)C2)C1 | 1500 | 0.57 | 4.7 | 29 |  | 
